This passage reports %max, EC50 and Activity results from ChEMBL document CHEMBL4229527, “Design and synthesis of novel pyrimido[5,4-d]pyrimidine derivatives as GPR119 agonist for treatment of type 2 diabetes” (Bioorg Med Chem, 2018).

The target in assay [1] is T1, Glucose-dependent insulinotropic receptor (Homo sapiens) (UniProt Q8TDV5).
T1 sequence (whole entry): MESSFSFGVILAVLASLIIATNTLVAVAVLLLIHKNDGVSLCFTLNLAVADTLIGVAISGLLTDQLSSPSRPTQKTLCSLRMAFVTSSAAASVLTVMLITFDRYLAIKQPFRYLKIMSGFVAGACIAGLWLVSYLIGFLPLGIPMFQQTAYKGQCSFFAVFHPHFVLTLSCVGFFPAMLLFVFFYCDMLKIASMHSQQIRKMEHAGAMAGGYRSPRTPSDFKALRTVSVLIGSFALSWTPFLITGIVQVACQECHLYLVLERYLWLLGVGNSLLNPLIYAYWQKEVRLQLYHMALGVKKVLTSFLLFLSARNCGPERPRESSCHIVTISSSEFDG
Nature of the assay: Agonist activity at human GPR119 expressed in CHOK1 cells assessed as cAMP accumulation after 1 hr by ultra LANCE assay relative to GSK1292263. The assay is classed as functional, cell-based. A digest of the protocol:
(§1)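 hGPR119-transfected cells were centrifuged and resuspended in cAMP assay buffer (HBSS, 0.1% BSA, 0.5 mM IBMX). They were treated with compounds over a concentration range for 1 h. Eu-cAMP tracer and ULight anti-cAMP lysis solutions were then added, with 1 h at room temperature. LANCE Ultra TR-FRET read, triplicates per concentration. EC50 is the concentration giving 50% cAMP stimulation; %max is relative to GSK-1292263 maximal effect.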
Background: Changes in cAMP serve as a functional read-out for many G protein-coupled receptors.

The target of assay [2] is T2, Glucose-dependent insulinotropic receptor (Homo sapiens, UniProt Q8TDV5).
T2 sequence (Q8TDV5 whole entry): T1 sequence (whole entry)
Nature of the assay: Agonist activity at human GPR119 expressed in CHOK1 cells assessed as cAMP accumulation after 1 hr by ultra LANCE assay. The assay is classed as functional, cell-based. A digest of the protocol: as §1

The test system of assay [3] is Mus musculus. Briefly: Antidiabetic activity in C57BL/6N mouse assessed as reduction in blood glucose AUC (0 to 120 mins) administered as single dose after 16 hrs of starvation followed by glucose challenge at 4 hrs post dose by OGTT. The class given is functional, organism-based. A digest of the protocol: (§2)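 C57BL/6N mice were fasted 16 h and given a single dose: vehicle (0.5% sodium carboxymethylcellulose, 10 mL/kg), test compounds at 5 or 15 mg/kg, or metformin at 300 mg/kg. A glucose challenge (3 g/kg, oral) followed 4 h later. Blood glucose was read at 0, 15, 30, 60, 90 and 120 min for AUC0–2h. n = 8; mean ± SE versus vehicle.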

Assay [4] concerns Mus musculus. Nature of the assay: Antidiabetic activity in C57BL/6N mouse assessed as reduction in blood glucose AUC (0 to 120 mins) at 15 mg/kg administered as single dose after 16 hrs of starvation followed by glucose challenge at 4 hrs post dose by OGTT relative to control. The class given is functional. The arrangement: scale not given: the % may be the effect or the level left. A digest of the protocol:
as §2

Assay [5] deals with Mus musculus. Nature of the assay: Antidiabetic activity in C57BL/6N mouse assessed as reduction in blood glucose AUC (0 to 120 mins) at 5 mg/kg administered as single dose after 16 hrs of starvation followed by glucose challenge at 4 hrs post dose by OGTT relative to control. The assay is classed as functional. The arrangement: scale not given: the % may be the effect or the level left. A digest of the protocol: as §2

For assay [6], the system named is Mus musculus. Briefly: Antidiabetic activity in C57BL/6N mouse assessed as reduction in blood glucose AUC (0 to 120 mins) at 300 mg/kg administered as single dose after 16 hrs of starvation followed by glucose challenge at 4 hrs post dose by OGTT relative to control. The assay is classed as functional. The arrangement: scale not given: the % may be the effect or the level left. Summed up: as §2

The structures appear in SMILES notation.

The EC50 is the concentration needed to bring the measured effect to its halfway point. For `CC(C)(C)OC(=O)N1[C@@H]2CC[C@H]1C[C@H](Nc1ncnc3c(Nc4ccc(S(C)(=O)=O)cc4)ncnc13)C2`, the %max in assay [1] was 47.5%. In addition, in assay [2], the concentration giving a half-maximal response (EC50) stood at 1.4 µM.

For the compound `CC(C)(C)OC(=O)N1C[C@@H]2CC[C@H]1C[C@@H]2Nc1ncnc2c(Nc3ccc(S(C)(=O)=O)cc3)ncnc12` (relative stereo), the %max in assay [1] came out at 71.8%. Further, in assay [2], the EC50 is 0.179 µM.

With `CC(C)(C)OC(=O)N1CCC(Nc2ncnc3c(Nc4ccc(C#N)cc4F)ncnc23)CC1`, the %max in assay [1] came to 67.2%. Further, the EC50 in assay [2] came to 0.147 µM.

Consider `CC(C)(C)OC(=O)N1[C@@H]2CC[C@H]1C[C@@H](Nc1ncnc3c(Nc4ccc(S(C)(=O)=O)cc4)ncnc13)C2`, for which, in assay [1], the %max was found to be 72.9%. For the same compound, in assay [2], the EC50 was 0.044 µM.

`CC(C)(C)OC(=O)N1[C@@H]2CC[C@H]1C[C@@H](Nc1ncnc3c(Nc4ccc(S(C)(=O)=O)cc4F)ncnc13)C2`: the Activity result in assay [3] is “Dose-dependent effect”; in assay [4], 13.5%; in assay [5], 6.4%. Further, in assay [1], the %max came out at 87.5%. The EC50 in assay [2] turned out to be 0.0022 µM.

For the compound `CC(C)(C)OC(=O)N1CCC(Nc2ncnc3c(Nc4ccc(S(C)(=O)=O)cc4)ncnc23)CC1`, the %max in assay [1] turned out to be 61.3%. Besides, in assay [2], the EC50 was 0.345 µM.

Consider `CC(C)(C)OC(=O)N1[C@@H]2CC[C@H]1C[C@H](Nc1ncnc3c(Nc4ccc(C#N)cc4F)ncnc13)C2`, for which the %max in assay [1] is 58.1%. Besides, the concentration giving a half-maximal response (EC50) in assay [2] came out at 1.7 µM.

For the compound `CC(C)(C)OC(=O)N1[C@@H]2CC[C@H]1C[C@H](Nc1ncnc3c(Nc4ccc(S(C)(=O)=O)cc4F)ncnc13)C2`, the %max in assay [1] was 65.3%. The EC50 in assay [2] was found to be 0.452 µM.

In the case of `CC(C)(C)OC(=O)N1[C@@H]2CC[C@H]1C[C@H](Oc1ncnc3c(Nc4ccc(C#N)cc4F)ncnc13)C2`, in assay [1], the %max turned out to be 36.4%. In addition, the EC50 in assay [2] is above 10 µM.

Take `CC(C)(C)OC(=O)N1C[C@@H]2CC[C@H]1C[C@H]2Nc1ncnc2c(Nc3ccc(C#N)cc3F)ncnc12` (relative stereo): the %max in assay [1] stood at 31.7%. Also, in assay [2], the EC50 was above 10 µM.

Take `CC(C)(C)OC(=O)N1[C@@H]2CC[C@H]1C[C@@H](Oc1ncnc3c(Nc4ccc(C#N)cc4F)ncnc13)C2`: the %max in assay [1] is 78.9%. Besides, in assay [2], the 50% effective concentration (EC50) came out at 0.036 µM.

Regarding `CC(C)(C)OC(=O)N1[C@@H]2CC[C@H]1C[C@@H](Nc1ncnc3c(Nc4ccc(C#N)cc4F)ncnc13)C2`, the Activity result was “Dose-dependent effect” in assay [3], 8.9% in assay [4] and 3.5% in assay [5]. The %max in assay [1] amounted to 83.8%. Moreover, in assay [2], the EC50 turned out to be 0.0081 µM.

On to `CN(C)C(=N)NC(=N)N` [METFORMIN], for which, in assay [6], the Activity stood at 18.2%.

Turning to `CC(C)(C)OC(=O)N1C[C@@H]2CC[C@H]1C[C@@H]2Nc1ncnc2c(Nc3ccc(C#N)cc3F)ncnc12` (relative stereo), in assay [1], the %max was found to be 73.3%. Moreover, in assay [2], the EC50 stood at 0.049 µM.

`CC(C)(C)OC(=O)N1CCC(Oc2ncnc3c(Nc4ccc(C#N)cc4F)ncnc23)CC1`: in assay [1], the %max came to 53.4%. Further, the half-maximal effective concentration (EC50) in assay [2] came out at 1 µM.
